Source: PubChem (Broad Institute)
An excerpt weighted towards active compounds, which were near 3.3% of everything screened.
XiGFP reactiv = activators of X-chromosome reactivation in mouse fibroblasts; XiGFP mouse fibroblasts, % GFP-positive cells imaging, 3 d; cells co-treated with 5-aza-dC sensitizer; scaled so ellipticine positive control = 100%; activation, % at 7.58 µM; 360,000 compounds, 0.055% hits;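 active = mean normalized replicate activation at least 10% and every replicate at or above 10%; inconclusive = only one of the two criteria met; inactive = mean below 10% and not all replicates reach 10%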
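System: 68-5-11 XiGFP fibroblast line | Buffer or medium: DMEM containing 5-aza-dC | Compound: Single point | Times: Compounds 3 days, fix/stain 15 min at room temperature | Benchmarks: Positive control ellipticine, 6 µM final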
Statin myotox sup = suppressors of simvastatin-induced myotoxicity in C2C12 myotubes. ATP luminescence, 48 h; scaled: DMSO 0, geranylgeraniol control 100. rescue of ATP level, % at 7.49 µM. 330,000 compounds, 0.78% hits;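 active = mean ATP rescue above about 67%, or every replicate alone reaching that limit, limit read from the data, passing the limit was not always enough; inconclusive = no clear call, values can overlap the other calls; inactive = mean under the limit and some replicate under it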;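 also: myotubes were challenged with 10 µM simvastatin during compound exposure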
PglD inh = blocks C. jejuni PglD acetyltransferase activity | purified PglD enzyme, DTNB colorimetric CoA detection | inhibition, % at 12.5 µM | 360,000 compounds, 0.098% hits | AID 602405; in the data active = inhibition above about 16%, passing the limit was not always enough; inconclusive = no clear call, values can overlap the other calls
E-selectin induc = E-selectin induction on HUVECs. activation, % at 7.58 µM. HUVEC E-selectin immunofluorescence imaging; normalized: neutral wells 0, TNF-alpha wells 100. 260,000 compounds, 0.37% hits;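 active = mean E-selectin-positive cell signal at least 10% of the positive control, reached in at least 60% of replicates, without over 20% cell loss; inconclusive = no rule given, readout overlaps actives, possibly toxicity-flagged; inactive = the rest, including those meeting only one limit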
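Material: HUVEC primary endothelial cells; Amount: 3,000 cells per well; Dosing: single concentration; Medium: EGM-2 growth medium on 0.1% gelatin-coated wells; Read-out basis: percent E-selectin-positive cells; Signal: immunofluorescence imaging; Control set: TNF-alpha, DMSO.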
FGF22 binding = shifts melting point of recombinant human FGF22; Q9HCT0; recombinant FGF22 thermal shift, SYPRO orange fluorescence; percent of sucrose octasulfate shift, DMSO zero; activity (Tm shift, normalised), % at 9.99 µM; 340,000 compounds, 1.5% hits;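 active = mean Tm shift, scaled 0 neutral to 100 positive control, at about 1.3% or above, every replicate too, limit read from the data; inconclusive = no clear call, values can overlap the other calls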
Target sequence (Q9HCT0 whole entry, looked up): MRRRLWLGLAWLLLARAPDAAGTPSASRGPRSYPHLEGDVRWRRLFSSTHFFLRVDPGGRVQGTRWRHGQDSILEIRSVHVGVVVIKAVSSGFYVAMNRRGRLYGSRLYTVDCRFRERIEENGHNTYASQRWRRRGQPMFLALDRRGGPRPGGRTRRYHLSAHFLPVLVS
DENV2 CPE = protects cells from dengue virus 2 cytopathic effect; CPE inhibition, % at 9.99 µM; DENV2-infected cells, cytopathic effect rescue, plate reader; 350,000 compounds, 1.7% hits; AID 651640; in the data active = CPE inhibition above about 20%, passing the limit was not always enough; inconclusive = no clear call, values can overlap the other calls; tested in BHK-21 cells
Hits are given with their value; – = inactive; ? = inconclusive; · = not tested or not shown; ! = not confirmed by another sample.

SMILES | XiGFP reactiv | Statin myotox sup | PglD inh | E-selectin induc | FGF22 binding | DENV2 CPE
CCN(CC1COc2ccccc2O1)C(=S)Nc1ccc(F)cc1 (configuration not stated) | – | – | – | · | 43.8 | –
CN(C)CCCNC(=O)C[C@@H]1CC[C@@H](NC(=O)c2ccccc2F)[C@@H](CO)O1 | – | – | – | – | – | –
C[C@H](CO)N1C[C@H](C)[C@@H](CN(C)C(=O)Nc2ccc(C(F)(F)F)cc2)Oc2c(NC(=O)Nc3cccc4ccccc34)cccc2C1=O | – | · | · | – | · | ·
O=C(CC1CC1)N[C@H]1C[C@@H]2O[C@@H](CO)CC[C@@H]2O[C@@H]1CCc1ccc(C#Cc2ccccc2)cc1 | · | · | · | · | – | 21
COc1ccc(CN(Cc2cccn2C)C(=O)c2cc3cc(OC)ccc3[nH]2)cc1 | – | 124 | – | – | – | –
CC(=O)NC(c1cc(Cl)c2cccnc2c1O)C(C)C (configuration not stated) | – | 80.7 | – | – | – | 41.7
COc1cccc(NC(=O)N[C@H]2C=C[C@@H](CC(=O)Nc3ccccc3)O[C@@H]2CO)c1 | – | – | – | – | – | ·
CCN(CC)C(=O)c1ccccc1NC(=O)c1cccc(S(=O)(=O)N(CC)CC)c1 | – | – | · | – | – | –
Cc1noc(C)c1S(=O)(=O)Nc1ccc2c(c1)CC(=O)N([C@@H](C)CO)C[C@H](C)[C@H](CN(C)Cc1ccc3c(c1)OCO3)O2 | – | – | – | · | – | –
Cc1ccc(S(=O)(=O)NCC(=O)OCC(=O)N(Cc2ccccc2)C(C)(C)C)cc1 | – | · | · | – | – | 93.4
COc1ccc(COCCN2CCN(S(=O)(=O)c3ccc(C)cc3)CCC2=O)cc1 | – | · | · | – | – | 79.2
N#CNC(=Nc1ccc(F)cc1)SCc1ccccc1 | – | · | · | · | 44 | –
O=C(CSc1ccc2nnc(-c3ccccn3)n2n1)N1CCOCC1 | – | – | – | · | 44 | –
N/C(=N\OC(=O)c1cccc(Cl)c1)c1cccnc1 | · | – | – | · | · | ·
O=C(CC(c1ccccc1)c1ccccc1)Nc1nn[nH]n1 | – | · | · | · | – | –
C[C@@H]1CN([C@H](C)CO)C(=O)c2cc(C3=CCCC3)cnc2O[C@@H]1CN(C)Cc1ccccc1F | – | – | – | – | – | –
COc1ccc(S(=O)(=O)Nc2ccc3c(c2)C(=O)N([C@H](C)CO)C[C@@H](C)[C@@H](CN(C)Cc2ccc4c(c2)OCO4)OCCCC[C@@H](C)O3)cc1 | – | – | – | – | – | 21
Cc1ccc(CN2[C@@H]3c4ccccc4C[C@@H]3OCCS2(=O)=O)cc1 | – | – | – | – | – | ·
O=C(C[C@H]1C[C@@H]2c3cc(NC(=O)C4CCOCC4)ccc3O[C@@H]2[C@@H](CO)O1)NCc1cccc(F)c1 | – | – | – | – | – | –
Cc1noc(C)c1NC(=O)Nc1cccc2c1O[C@@H](CN(C)C)[C@H](C)CN([C@@H](C)CO)C2=O | – | – | – | · | – | –
Cc1ccc(S(=O)(=O)N(C)C[C@@H]2OCCCC[C@@H](C)Oc3ccc(NS(=O)(=O)c4cn(C)cn4)cc3C(=O)N([C@H](C)CO)C[C@H]2C)cc1 | – | · | – | · | – | –
COc1ccccc1S(=O)(=O)N[C@@H]1CC[C@@H](CCNC(=O)C2CCOCC2)O[C@@H]1CO | – | – | – | – | – | –
Cc1noc(C)c1NC(=O)N[C@@H]1CC[C@H](CCNC(=O)C2CCCCC2)O[C@H]1CO | – | – | – | – | – | –
CN(C)C(=O)c1ccc(NC(=O)COc2cccc(Oc3ccccc3)c2)cc1 | – | – | – | · | – | –
C[C@@H]1CCCCO[C@H](CN(C)C(=O)NC2CCCCC2)[C@H](C)CN([C@H](C)CO)C(=O)c2cc(NS(=O)(=O)c3cccs3)ccc2O1 | – | – | – | – | – | –
SMILES | XiGFP reactiv | Statin myotox sup | PglD inh | E-selectin induc | FGF22 binding | DENV2 CPE
C[C@@H]1CN([C@@H](C)CO)C(=O)c2cccc(NC(=O)Nc3ccccc3)c2O[C@@H]1CN(C)C(=O)Nc1ccc(C(F)(F)F)cc1 | – | – | – | – | – | 38
COc1ccc(NC(=O)Nc2ccc3c(c2)CC(=O)N([C@@H](C)CO)C[C@H](C)[C@H](CN(C)S(=O)(=O)c2ccc(C)cc2)O3)cc1 | – | · | · | · | · | ·
C[C@H](CO)N1C[C@H](C)[C@@H](CN(C)C(=O)Nc2ccc(C(F)(F)F)cc2)Oc2ncc(-c3cccnc3)cc2C1=O | – | – | – | – | – | 29.6
CCOc1ccccc1CNC(CC)CO (configuration not stated) | – | · | · | – | 43.5 | –
CC(C)C#Cc1ccc([C@@H]2[C@H]3CN(C(=O)Cc4cccnc4)CC(=O)N3[C@H]2CO)cc1 | – | · | · | · | · | ·
CCCCNCCCOc1ccc(C)cc1Br | – | · | · | · | 44 | –
CO[C@@H]1CN(C)C(=O)c2cc(NC(=O)NC3CCCCC3)ccc2OC[C@@H](C)N(C)C[C@H]1C | – | – | – | – | · | –
COc1cc(/C=C2\C(=N)N3N=C(S(C)(=O)=O)SC3=NC2=O)cc(OC)c1OCCOc1ccc(C)cc1 | – | – | – | – | 1.7 | –
COc1ccc(-c2ccc(C3[C@H]4CNC[C@@H]3N4S(=O)(=O)c3cn(C)cn3)cc2)cc1 (some centres not stated) | – | · | · | – | · | –
COc1ccc(-n2c(C)nc(=O)c(-c3ccccc3)c2C)cc1 | · | – | – | · | · | ·
COc1ccc(NC(=O)Nc2ccc3c(c2)C(=O)N([C@H](C)CO)C[C@H](C)[C@H](CN(C)C(=O)Nc2ccc4c(c2)OCO4)OCCCC[C@@H](C)O3)cc1 | – | · | – | – | – | 40
CC(C)Sc1nc(SCC(=O)NCc2ccco2)c2c3c(sc2n1)COC(C)(C)C3 | · | 128.9 | – | · | · | ·
CC(C)N(Cc1cn(C)nc1-c1cccc(Cl)c1)Cc1nccn1C | – | – | – | – | 43.3 | –
O=C(CSc1nc2ccccc2c(=O)n1-c1ccc(F)cc1F)NC1CC1 | – | – | – | – | 43 | –
Clc1cccc(Cc2c(-c3cccc(Br)c3)nc3c4ccccc4ccn23)c1 | – | · | · | – | 43.3 | –
CN1C(=O)c2cc(NC(=O)NC3CCCC3)ccc2OC[C@@H]2O[C@H](CC(=O)O)CC[C@H]21 | – | – | – | – | – | 57.1
O=C(N[C@@H]1CC[C@@H](CC(=O)N2CCc3ccccc3C2)O[C@H]1CO)C1CCOCC1 | – | – | – | – | – | –
CCOC(=O)C(=O)C1=C(N2CCOCC2)/C(=C\c2cccc([N+](=O)[O-])c2)CC1 | – | – | · | · | – | –
C/C=C/c1ccc(C2[C@H]3CNC[C@@H]2N3C(=O)NCCC)cc1 (some centres not stated) | – | · | · | – | · | 25.4!
CC1=CCn2c(=O)c3ccccc3c(=O)n2C1 | – | 125.3 | – | · | – | –
O=C1O[C@@H](Cc2ccccc2)[C@H]2[C@@H]3C=CCCC=C3CN2C12CCCC2 | · | · | · | · | – | 33
Cc1ccc(S(=O)(=O)N(C)C[C@@H]2Oc3ncc(-c4ccccc4)cc3C(=O)N([C@H](C)CO)C[C@@H]2C)cc1 | – | – | – | – | – | –
CC(=O)/C(C#N)=C1\NC(=O)C(Cc2ccc(C)c(Cl)c2)S1 (configuration not stated) | – | · | – | · | – | 87
C/C=C/c1ccc([C@@H]2[C@@H](CO)N(C(=O)NCCC)[C@H]2CNC(=O)C2CC2)cc1 | – | – | – | – | · | –
COc1ccccc1-c1cn(CC[C@H]2CC[C@@H](NC(=O)C3CCC3)[C@@H](CO)O2)nn1 | – | – | – | – | – | –
CS(=O)(=O)N1CC2(C1)[C@@H](c1ccccc1)[C@H](CO)N2Cc1ccc(F)cc1 | – | · | · | – | · | –
